In experiment [1] the test system is U-266. Briefly: Induction of apoptosis in human U266 cells assessed as caspase activation after 4 days by Apo-ONE Homogeneous caspase 3/7 assay. The class given is functional, cell-based. The method, boiled down: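 Homogeneous caspase 3/7 (Apo-ONE) luminescent/fluorescent signal used as apoptosis read-out in cells under compound treatment. U266 cultured in RPMI1640 with 10% heat-inactivated FBS and Pen-Strep.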

The test system of a further experiment is A2780. Nature of the experiment: Induction of apoptosis in human A2780 cells assessed as caspase activation after 4 days by Apo-ONE Homogeneous caspase 3/7 assay. The experiment is classed as functional, cell-based.
Experiment [2] has as its system U-266. Briefly: Inhibition of cyclin D1 transcription in human U266 cells at 100 uM after 6 hrs by microarray analysis. The experiment is classed as functional, cell-based. The method, boiled down:
(§1)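 U266 cells were seeded at 1 × 10⁶ cells/mL and treated 6 h in triplicate. RNA was purified, and 2-5 µg total RNA was converted to biotin-labelled cRNA by oligo-T7 reverse transcription and in vitro transcription with biotin-UTP/CTP. mRNA levels were then measured by microarray.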

In experiment [3] the test system is U-266. Briefly: Inhibition of Bcl2-like 1 transcription in human U266 cells at 100 uM after 6 hrs by microarray analysis. The class given is functional, cell-based. The method, boiled down:
as §1

Experiment [4] relates to U-266. Briefly: Inhibition of MCL1 transcription in human U266 cells at 100 uM after 6 hrs by microarray analysis. The class given is functional, cell-based. In short, it runs like this:
as §1

Experiment [5] deals with Signal transducer and activator of transcription 3 (Homo sapiens) (UniProt P40763). Briefly: Inhibition of STAT3 Y705 phosphorylation in human HeLa cells by Western blot analysis. The experiment is classed as cell-based.
Experiment [6] has the same target. Nature of the experiment: Inhibition of IFN-alpha-induced STAT3 Y705 phosphorylation in serum starved human HeLa cells by Western blot analysis. The class given is cell-based. The method, boiled down:
(§2)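 HeLa or DU145 cells in DMEM + 10% heat-inactivated FBS, ~80% confluent, were serum-starved overnight and treated with compound for 1 h. IFN-alpha 20000 units/mL was then added for 20 min. Cells were collected in 1.1X LDS sample buffer, sonicated, and analysed by Western blot for phospho-STAT3 Y705 with fluorescent secondary detection.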

For experiment [7] the target is unchanged. Briefly: Inhibition of STAT3 Y705 phosphorylation in human DU145 cells by Western blot analysis. The class given is cell-based. The following applies: DU-145. (Immunoblotting shows a protein as a band on a membrane.)
For experiment [8] the target is unchanged. Briefly: Inhibition of IFN-alpha-induced STAT3 Y705 phosphorylation in serum starved human DU145 cells by Western blot analysis. The experiment is classed as cell-based. The following applies: DU-145. In short, it runs like this:
as §2

Experiment [9] addresses RAC-alpha serine/threonine-protein kinase (Homo sapiens) (UniProt P31749). Briefly: Inhibition of AKT-mTOR pathway in human U266 cells assessed as p70S6 kinase T389 phosphorylation by Western blot. The class given is cell-based. To be noted: U-266. The method, boiled down: (§3)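 Steady-state phosphorylation: exponentially growing U266 cells (1 × 10⁶ cells at 2 × 10⁵ cells/mL, RPMI1640 + 10% FBS) were treated with compound for 1 h. Cells were lysed in PhosphoSafe reagent with protease inhibitors. Western blot used primary antibodies (1:1000, 2 h) and fluorescent secondaries (1 h) at room temperature. A representative blot from several repeats is shown.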

Experiment [10] shares this target. Briefly: Inhibition of AKT-mTOR pathway in human U266 cells assessed as S6-S240/244 phosphorylation by Western blot. The class given is cell-based. The following applies: U-266. In short, it runs like this: as §3
Experiment [11] is described as follows: Inhibition of MAPK pathway in human U266 cells assessed as p44/42 MAPK T202/204 phosphorylation by Western blot. To be noted: U-266. The experiment is classed as cell-based. The method, boiled down: as §3
Experiment [12] concerns the target Signal transducer and activator of transcription 3 (Homo sapiens) (UniProt P40763). Briefly: Inhibition of STAT3 S727 phosphorylation in human U266 cells. The experiment is classed as cell-based. To be noted: U-266. In short, it runs like this: as §3
The target is the same in experiment [13]. Nature of the experiment: Inhibition of IL6-induced STAT3 Y705 phosphorylation in serum starved human U266 cells by Western blot analysis. The experiment is classed as cell-based. The following applies: U-266.
The target is the same in experiment [14]. Nature of the experiment: Inhibition of IFN-alpha-induced STAT3 Y705 phosphorylation in serum starved human U266 cells by Western blot analysis. To be noted: U-266. The class given is cell-based. In short, it runs like this:
(§4)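 U266 cells in RPMI1640 + 10% heat-inactivated FBS were serum-starved 2 h, treated with compound 1 h, then stimulated with human IFN-alpha 20000 units/mL for 20 min. Cells were lysed in PhosphoSafe extraction reagent with protease inhibitors and analysed by Western blot with phospho-specific antibodies. JAK antibodies were used at 1:500 with milk blocking, others at 1:1000. Fluorescent secondaries were used.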

Experiment [15] deals with Tyrosine-protein kinase JAK1 (Homo sapiens) (UniProt P23458). Briefly: Inhibition of IFN-alpha-induced JAK1 Y1022/1023 phosphorylation in serum starved human U266 cells by Western blot analysis. The experiment is classed as cell-based. The following applies: U-266. The method, boiled down:
as §4

For experiment [16], the target named is Tyrosine-protein kinase JAK2 (Homo sapiens) (UniProt O60674). Nature of the experiment: Inhibition of IFN-alpha-induced JAK2 Y1007/1008 phosphorylation in serum starved human U266 cells by Western blot analysis. The class given is cell-based. The following applies: U-266. In short, it runs like this: as §4
Experiment [17] concerns the target Non-receptor tyrosine-protein kinase TYK2 (Homo sapiens) (UniProt P29597). Nature of the experiment: Inhibition of IFN-alpha-induced Tyk2 Y1054/1055 phosphorylation in serum starved human U266 cells by Western blot analysis. The class given is cell-based. To be noted: U-266. The method, boiled down: as §4
The target in experiment [18] is T1, Signal transducer and activator of transcription 5A (Homo sapiens) (UniProt P42229).
T1 sequence (whole entry): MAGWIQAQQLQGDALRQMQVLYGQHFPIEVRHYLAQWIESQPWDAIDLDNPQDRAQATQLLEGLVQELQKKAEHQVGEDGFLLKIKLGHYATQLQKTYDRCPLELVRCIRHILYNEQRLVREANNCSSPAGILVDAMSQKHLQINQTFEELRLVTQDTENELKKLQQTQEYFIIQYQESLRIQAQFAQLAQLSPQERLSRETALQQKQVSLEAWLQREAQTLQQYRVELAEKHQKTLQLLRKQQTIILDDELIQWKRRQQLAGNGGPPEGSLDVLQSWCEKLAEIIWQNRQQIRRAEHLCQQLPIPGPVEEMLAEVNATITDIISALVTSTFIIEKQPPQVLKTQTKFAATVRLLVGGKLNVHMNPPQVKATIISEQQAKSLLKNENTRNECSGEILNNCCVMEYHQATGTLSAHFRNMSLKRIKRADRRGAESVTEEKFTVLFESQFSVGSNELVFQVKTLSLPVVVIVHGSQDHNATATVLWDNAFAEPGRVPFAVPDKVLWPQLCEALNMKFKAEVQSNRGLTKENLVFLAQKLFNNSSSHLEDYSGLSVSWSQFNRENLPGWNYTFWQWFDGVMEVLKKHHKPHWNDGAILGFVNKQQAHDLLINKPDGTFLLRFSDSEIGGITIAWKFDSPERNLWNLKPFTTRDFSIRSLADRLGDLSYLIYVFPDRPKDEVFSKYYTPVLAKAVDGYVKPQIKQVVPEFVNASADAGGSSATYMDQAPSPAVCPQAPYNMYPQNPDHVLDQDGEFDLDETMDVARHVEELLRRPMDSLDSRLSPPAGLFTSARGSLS
Briefly: Inhibition of BCR-ABL-activated STAT5 Y694/699 phosphorylation in human K562 cells. The experiment is classed as cell-based. In short, it runs like this:
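K562 cells (1 × 10⁶ cells at 1 × 10⁶ cells/mL, RPMI1640 + 10% FBS) were treated with compound for 1 h. Lysates in PhosphoSafe reagent were analysed by Western blot with anti-phospho-STAT5 Tyr694/Tyr699 (1:1000) and fluorescent secondary detection.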

Another experiment deals with A-431. Nature of the experiment: Inhibition of EGF-stimulated MAPK activation in human A431 cells. The experiment is classed as cell-based.
Experiment [19] has as its target Tyrosine-protein kinase JAK1 (Homo sapiens) (UniProt P23458). Nature of the experiment: Inhibition of JAK1 at 1 uM. In short, it runs like this: (§5)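 In vitro JAK1, JAK2 and JAK3 enzyme kinase assay, each tested at 1 and 10 µM compound.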
The target of experiment [20] is Tyrosine-protein kinase JAK2 (Homo sapiens) (UniProt O60674). Nature of the experiment: Inhibition of JAK2 at 1 uM. In short, it runs like this: as §5
Experiment [21] deals with T2, Tyrosine-protein kinase JAK3 (Homo sapiens) (UniProt P52333).
T2 sequence (whole entry): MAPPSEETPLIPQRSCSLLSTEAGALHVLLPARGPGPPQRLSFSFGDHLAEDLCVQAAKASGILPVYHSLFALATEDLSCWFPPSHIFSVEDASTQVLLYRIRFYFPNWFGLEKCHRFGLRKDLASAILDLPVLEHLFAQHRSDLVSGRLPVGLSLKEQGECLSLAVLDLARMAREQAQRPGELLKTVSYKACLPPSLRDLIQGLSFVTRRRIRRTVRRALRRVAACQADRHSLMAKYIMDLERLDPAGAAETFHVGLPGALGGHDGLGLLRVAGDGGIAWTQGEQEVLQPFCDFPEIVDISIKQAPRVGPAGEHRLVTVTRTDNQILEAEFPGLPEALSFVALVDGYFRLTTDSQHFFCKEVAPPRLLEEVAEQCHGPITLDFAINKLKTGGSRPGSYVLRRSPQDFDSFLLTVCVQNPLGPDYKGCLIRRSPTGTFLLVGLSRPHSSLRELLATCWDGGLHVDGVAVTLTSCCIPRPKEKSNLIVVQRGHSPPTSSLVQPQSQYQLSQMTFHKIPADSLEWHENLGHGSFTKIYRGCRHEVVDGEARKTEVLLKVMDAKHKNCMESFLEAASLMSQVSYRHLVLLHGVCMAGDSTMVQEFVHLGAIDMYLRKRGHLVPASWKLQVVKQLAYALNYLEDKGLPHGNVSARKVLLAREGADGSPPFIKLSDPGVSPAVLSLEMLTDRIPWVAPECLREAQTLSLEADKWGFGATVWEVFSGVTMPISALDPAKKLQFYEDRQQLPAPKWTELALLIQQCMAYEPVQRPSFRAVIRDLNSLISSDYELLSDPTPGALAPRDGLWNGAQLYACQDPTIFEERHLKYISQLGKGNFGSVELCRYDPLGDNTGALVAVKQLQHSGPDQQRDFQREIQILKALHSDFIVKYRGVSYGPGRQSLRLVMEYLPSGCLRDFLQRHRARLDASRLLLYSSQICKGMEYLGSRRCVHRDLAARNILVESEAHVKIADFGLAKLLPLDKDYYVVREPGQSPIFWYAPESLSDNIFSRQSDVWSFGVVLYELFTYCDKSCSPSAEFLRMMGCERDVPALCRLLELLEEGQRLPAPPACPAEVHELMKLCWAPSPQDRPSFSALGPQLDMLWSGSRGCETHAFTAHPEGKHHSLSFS
Briefly: Inhibition of JAK3 at 1 uM. In short, it runs like this:
as §5

For experiment [22], the target named is Tyrosine-protein kinase JAK1 (Homo sapiens) (UniProt P23458). Nature of the experiment: Inhibition of JAK1 at 10 uM. In short, it runs like this: as §5
Experiment [23] deals with Tyrosine-protein kinase JAK2 (Homo sapiens) (UniProt O60674). Nature of the experiment: Inhibition of JAK2 at 10 uM. In short, it runs like this: as §5
Experiment [24] deals with T2, Tyrosine-protein kinase JAK3 (Homo sapiens). Nature of the experiment: Inhibition of JAK3 at 10 uM. In short, it runs like this: as §5
Experiment [25] deals with U-266. Nature of the experiment: Inhibition of Bcl2-like 1 transcription in human U266 cells at 0.5 uM after 6 hrs by microarray analysis. The class given is functional, cell-based. In short, it runs like this: as §1
The subject of experiment [26] is U-266. Nature of the experiment: Inhibition of MCL1 transcription in human U266 cells at 0.5 uM after 6 hrs by microarray analysis. The class given is functional, cell-based. In short, it runs like this: as §1
In experiment [27] the test system is U-266. Briefly: Inhibition of cyclin D1 transcription in human U266 cells at 0.5 uM after 6 hrs by microarray analysis. The class given is functional, cell-based. In short, it runs like this:
as §1

Activity calls are given as the source filed them. The calls are words filed in the database; no cut-off is given here.

Tyrosine-protein kinase JAK2 (Homo sapiens), sequence (O60674 whole entry): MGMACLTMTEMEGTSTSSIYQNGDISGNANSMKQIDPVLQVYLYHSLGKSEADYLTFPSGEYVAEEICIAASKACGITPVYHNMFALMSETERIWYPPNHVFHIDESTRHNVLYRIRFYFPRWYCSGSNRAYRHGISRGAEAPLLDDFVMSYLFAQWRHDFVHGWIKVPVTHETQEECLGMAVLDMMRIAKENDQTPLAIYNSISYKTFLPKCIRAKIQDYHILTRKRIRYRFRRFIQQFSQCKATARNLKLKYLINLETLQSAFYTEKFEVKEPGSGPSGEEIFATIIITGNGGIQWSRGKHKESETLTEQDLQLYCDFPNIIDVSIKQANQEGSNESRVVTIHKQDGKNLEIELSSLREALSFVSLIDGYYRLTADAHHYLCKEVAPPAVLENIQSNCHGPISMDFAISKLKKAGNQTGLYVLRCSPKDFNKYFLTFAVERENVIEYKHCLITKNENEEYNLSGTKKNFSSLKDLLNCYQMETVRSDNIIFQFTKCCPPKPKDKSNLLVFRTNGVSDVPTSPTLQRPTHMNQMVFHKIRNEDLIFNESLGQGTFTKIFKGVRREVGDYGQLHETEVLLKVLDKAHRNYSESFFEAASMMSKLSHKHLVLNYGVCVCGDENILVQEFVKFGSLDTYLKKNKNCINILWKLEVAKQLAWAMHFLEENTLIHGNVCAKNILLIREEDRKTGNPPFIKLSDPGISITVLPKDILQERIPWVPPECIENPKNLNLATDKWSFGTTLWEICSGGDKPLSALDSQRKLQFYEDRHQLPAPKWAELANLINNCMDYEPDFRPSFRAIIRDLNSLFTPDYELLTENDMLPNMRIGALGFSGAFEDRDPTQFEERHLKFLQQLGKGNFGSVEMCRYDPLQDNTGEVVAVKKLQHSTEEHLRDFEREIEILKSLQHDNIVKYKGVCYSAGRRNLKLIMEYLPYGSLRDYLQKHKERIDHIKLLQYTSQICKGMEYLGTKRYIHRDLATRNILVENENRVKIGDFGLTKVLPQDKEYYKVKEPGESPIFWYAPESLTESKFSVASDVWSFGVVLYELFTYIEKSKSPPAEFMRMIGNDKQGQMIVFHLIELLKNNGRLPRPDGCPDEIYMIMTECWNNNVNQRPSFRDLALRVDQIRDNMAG
Signal transducer and activator of transcription 3 (Homo sapiens), sequence (P40763 whole entry): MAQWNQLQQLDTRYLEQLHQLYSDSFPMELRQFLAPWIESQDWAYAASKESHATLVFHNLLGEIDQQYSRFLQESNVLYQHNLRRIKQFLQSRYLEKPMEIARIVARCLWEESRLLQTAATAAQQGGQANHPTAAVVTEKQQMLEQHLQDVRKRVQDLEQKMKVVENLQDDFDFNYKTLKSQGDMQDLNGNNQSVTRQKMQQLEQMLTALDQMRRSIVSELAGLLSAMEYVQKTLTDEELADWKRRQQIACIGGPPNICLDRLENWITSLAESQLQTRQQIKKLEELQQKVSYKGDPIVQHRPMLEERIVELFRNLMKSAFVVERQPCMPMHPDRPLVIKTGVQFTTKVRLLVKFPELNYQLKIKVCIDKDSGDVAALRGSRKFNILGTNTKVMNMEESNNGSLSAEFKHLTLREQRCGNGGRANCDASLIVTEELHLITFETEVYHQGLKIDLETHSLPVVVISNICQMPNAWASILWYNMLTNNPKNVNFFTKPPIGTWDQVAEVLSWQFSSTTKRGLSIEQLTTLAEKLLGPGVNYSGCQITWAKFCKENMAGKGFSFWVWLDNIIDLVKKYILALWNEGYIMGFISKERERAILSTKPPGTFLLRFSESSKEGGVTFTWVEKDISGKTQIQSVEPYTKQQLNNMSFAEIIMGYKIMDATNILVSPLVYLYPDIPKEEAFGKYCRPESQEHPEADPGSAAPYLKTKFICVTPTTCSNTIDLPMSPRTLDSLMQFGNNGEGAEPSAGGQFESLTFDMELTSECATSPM
Tyrosine-protein kinase JAK1 (Homo sapiens), sequence (P23458 whole entry): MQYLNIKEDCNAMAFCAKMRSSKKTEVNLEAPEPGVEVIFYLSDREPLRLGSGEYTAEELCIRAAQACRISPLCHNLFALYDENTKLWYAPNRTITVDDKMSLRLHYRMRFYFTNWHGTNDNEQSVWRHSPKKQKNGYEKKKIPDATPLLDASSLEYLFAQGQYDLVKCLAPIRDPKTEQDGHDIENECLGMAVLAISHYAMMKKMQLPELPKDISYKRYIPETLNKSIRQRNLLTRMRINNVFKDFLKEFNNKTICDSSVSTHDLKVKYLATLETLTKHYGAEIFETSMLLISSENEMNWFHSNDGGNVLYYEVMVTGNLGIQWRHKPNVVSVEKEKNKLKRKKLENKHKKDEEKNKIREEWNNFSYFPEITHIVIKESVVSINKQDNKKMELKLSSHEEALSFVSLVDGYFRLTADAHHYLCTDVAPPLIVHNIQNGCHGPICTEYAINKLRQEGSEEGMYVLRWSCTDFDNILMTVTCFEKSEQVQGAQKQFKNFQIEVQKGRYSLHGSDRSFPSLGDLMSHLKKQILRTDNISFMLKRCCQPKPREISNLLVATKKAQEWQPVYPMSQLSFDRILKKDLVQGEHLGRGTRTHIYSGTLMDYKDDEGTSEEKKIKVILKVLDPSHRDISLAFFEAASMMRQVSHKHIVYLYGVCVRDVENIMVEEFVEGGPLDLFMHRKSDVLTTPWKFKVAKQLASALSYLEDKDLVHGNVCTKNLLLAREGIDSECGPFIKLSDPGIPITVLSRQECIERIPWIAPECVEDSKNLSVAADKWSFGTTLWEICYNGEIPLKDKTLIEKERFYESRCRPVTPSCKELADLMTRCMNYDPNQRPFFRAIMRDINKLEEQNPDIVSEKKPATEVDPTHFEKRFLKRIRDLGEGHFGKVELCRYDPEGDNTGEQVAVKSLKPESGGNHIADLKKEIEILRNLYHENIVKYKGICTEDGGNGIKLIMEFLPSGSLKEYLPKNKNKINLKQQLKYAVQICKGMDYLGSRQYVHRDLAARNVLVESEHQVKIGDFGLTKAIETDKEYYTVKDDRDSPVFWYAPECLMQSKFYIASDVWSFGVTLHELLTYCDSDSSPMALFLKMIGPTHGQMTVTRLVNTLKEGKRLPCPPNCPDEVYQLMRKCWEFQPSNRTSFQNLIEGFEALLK
RAC-alpha serine/threonine-protein kinase (Homo sapiens), sequence (P31749 whole entry): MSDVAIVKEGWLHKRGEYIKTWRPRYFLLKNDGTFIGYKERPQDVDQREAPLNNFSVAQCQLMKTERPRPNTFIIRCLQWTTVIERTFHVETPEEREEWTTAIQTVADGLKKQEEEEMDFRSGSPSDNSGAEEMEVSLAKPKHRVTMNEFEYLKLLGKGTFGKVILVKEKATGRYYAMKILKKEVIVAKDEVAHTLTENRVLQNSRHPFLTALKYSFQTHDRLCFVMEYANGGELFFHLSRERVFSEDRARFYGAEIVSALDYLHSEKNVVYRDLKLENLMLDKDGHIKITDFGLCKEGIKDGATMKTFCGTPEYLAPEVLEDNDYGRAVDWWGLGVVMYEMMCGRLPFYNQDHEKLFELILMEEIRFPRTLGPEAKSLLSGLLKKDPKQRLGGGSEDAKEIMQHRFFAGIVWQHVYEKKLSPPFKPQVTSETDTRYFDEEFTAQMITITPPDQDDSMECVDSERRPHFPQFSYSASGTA
Non-receptor tyrosine-protein kinase TYK2 (Homo sapiens), sequence (P29597 whole entry): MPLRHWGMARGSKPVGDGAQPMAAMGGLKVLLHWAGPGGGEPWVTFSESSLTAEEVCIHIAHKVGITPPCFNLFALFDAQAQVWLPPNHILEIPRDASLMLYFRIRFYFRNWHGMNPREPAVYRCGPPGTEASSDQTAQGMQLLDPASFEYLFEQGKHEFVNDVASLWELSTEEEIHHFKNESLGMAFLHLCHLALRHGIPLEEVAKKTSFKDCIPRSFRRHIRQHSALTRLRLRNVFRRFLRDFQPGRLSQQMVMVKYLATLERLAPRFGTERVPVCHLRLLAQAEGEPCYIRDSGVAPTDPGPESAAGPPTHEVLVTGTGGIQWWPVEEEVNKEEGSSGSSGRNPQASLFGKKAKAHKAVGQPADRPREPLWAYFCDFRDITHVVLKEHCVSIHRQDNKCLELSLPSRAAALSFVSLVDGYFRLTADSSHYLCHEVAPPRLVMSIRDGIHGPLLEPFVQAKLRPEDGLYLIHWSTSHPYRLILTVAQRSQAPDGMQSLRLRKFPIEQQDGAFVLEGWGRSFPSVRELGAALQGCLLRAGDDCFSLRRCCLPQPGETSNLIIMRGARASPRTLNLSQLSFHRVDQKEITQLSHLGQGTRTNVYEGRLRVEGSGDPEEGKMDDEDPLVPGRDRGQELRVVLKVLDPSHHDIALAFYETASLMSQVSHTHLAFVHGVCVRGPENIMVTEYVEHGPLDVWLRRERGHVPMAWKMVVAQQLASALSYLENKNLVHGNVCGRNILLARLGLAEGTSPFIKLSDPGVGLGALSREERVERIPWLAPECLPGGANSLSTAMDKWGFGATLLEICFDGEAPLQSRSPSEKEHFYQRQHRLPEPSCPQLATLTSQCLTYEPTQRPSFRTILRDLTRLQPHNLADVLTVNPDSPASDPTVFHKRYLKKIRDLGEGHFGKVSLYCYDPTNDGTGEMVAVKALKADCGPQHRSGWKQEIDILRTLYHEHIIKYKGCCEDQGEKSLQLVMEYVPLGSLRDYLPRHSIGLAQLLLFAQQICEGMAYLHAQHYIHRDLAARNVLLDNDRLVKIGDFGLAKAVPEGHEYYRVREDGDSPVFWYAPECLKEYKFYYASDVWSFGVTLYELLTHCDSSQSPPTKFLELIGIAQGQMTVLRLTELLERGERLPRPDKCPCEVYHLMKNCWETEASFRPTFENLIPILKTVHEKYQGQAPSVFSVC

Regarding `CCOC(=O)c1cn(-c2c(F)c(F)c(F)c(F)c2F)c2c(F)c(F)c(F)c(F)c2c1=O`, the result in the experiment with U-266 [1] was Active. Besides, the outcome with A2780 was inactive.
As to `N#C/C(=C\c1ccc(O)c(O)c1)C(=O)NCc1ccccc1`, the result in the experiment on U-266 [2], in the experiment on U-266 [3] and in the experiment on U-266 [4] was Active.
Turning to `CCOC(=O)c1cn(-c2c(F)c(F)c(C#N)c(F)c2F)c2c(F)c(F)c(F)cc2c1=O`, the outcome (in [5]; in [6]; in [7]; in experiment [8]; with U-266 [1]; in experiment [13]) was Active. The outcome (in experiment [14]; in [15]; in [16]; in [17]; with U-266 [25]; in the experiment with U-266 [26]) was Active. Further, the result in the experiment with U-266 [27] was Active. The outcome (in experiment [9]; in experiment [10]; in experiment [11]; in experiment [12]; in [18]; in the experiment on A-431) was inactive. For the same compound, the result in experiment [19], in experiment [20], in [21], in [22], in experiment [23] and in experiment [24] was inactive.

(Values after ChEMBL document CHEMBL1155075, “Inhibition of the signal transducer and activator of transcription-3 (STAT3) signaling pathway by 4-oxo-1-phenyl-1,4-dihydroquinoline-3-carboxylic acid esters” (J Med Chem, 2008).)
